In ChEMBL document CHEMBL4270486, “Anti-inflammatory Activity of Natural Geranylated Flavonoids: Cyclooxygenase and Lipoxygenase Inhibitory Properties and Proteomic Analysis” (J Nat Prod, 2017):
Activity calls are given as the source filed them. No cut-off for these calls is given here.

How the values were obtained:
[1] = target: T1, Prostaglandin G/H synthase 2 (Homo sapiens, UniProt P35354); assay: Inhibition of human recombinant COX2 assessed as reduction in PGE2 formation pre-incubated for 5 mins before arachidonic acid addition and measured after 20 mins by ELISA
T1 sequence (P35354 whole entry): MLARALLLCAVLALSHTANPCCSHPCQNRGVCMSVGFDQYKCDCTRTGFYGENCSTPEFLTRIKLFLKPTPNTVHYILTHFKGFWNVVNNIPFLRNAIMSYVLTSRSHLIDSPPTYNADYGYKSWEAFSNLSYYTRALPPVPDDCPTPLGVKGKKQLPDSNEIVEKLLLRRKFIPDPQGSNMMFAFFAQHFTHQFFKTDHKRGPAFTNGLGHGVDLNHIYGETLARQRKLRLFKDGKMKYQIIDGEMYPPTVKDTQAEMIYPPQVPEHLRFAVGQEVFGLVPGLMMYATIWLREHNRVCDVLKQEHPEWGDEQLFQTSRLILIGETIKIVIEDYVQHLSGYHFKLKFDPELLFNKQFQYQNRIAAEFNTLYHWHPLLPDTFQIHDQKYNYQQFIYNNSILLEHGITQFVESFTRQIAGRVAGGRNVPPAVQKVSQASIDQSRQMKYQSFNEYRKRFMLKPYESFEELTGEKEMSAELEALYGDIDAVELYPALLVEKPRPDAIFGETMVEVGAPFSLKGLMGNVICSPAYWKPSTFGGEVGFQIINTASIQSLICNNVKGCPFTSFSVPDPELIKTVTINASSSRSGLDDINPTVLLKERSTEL

[2] = target: T2, Polyunsaturated fatty acid 5-lipoxygenase (Homo sapiens) (UniProt P09917); assay: Inhibition of human recombinant 5-LOX assessed as reduction in leukotriene B4 production at 20 uM pre-incubated for 10 mins before arachidonic acid addition and measured after 10 mins by ELISA
T2 sequence (whole entry): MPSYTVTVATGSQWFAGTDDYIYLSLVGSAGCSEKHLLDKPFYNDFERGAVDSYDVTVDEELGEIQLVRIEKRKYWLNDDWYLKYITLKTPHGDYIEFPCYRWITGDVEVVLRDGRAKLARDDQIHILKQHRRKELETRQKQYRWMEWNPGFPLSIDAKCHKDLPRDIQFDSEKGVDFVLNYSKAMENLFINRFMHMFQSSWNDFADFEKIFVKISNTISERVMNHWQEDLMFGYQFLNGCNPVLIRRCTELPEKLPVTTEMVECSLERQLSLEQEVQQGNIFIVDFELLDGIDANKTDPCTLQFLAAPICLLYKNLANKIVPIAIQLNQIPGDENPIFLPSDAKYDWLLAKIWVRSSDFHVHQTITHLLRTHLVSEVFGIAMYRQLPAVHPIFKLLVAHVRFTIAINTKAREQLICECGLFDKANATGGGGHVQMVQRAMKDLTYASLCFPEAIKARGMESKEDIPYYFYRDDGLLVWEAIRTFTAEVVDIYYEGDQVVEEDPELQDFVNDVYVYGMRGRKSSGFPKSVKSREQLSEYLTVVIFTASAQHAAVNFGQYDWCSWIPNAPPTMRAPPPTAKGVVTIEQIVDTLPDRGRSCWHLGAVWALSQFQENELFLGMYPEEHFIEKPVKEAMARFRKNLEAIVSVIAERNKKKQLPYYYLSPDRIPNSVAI
In short: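 Human recombinant 5-LOX, 1 unit/reaction, in PBS pH 7.4 containing 1 mM Na2EDTA and 200 μM ATP. Test compound in DMSO incubated 10 min at 4 °C. Reaction started with CaCl2 and arachidonic acid, 10 min at 37 °C, stopped with formic acid. LTB4 measured by ELISA (A405). […] Screening at 20 μM; ≥3 experiments, duplicate wells.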

[3] = target: T3, Prostaglandin G/H synthase 1 (Ovis aries, UniProt P05979); assay: Inhibition of ram seminal vesicle COX1 assessed as reduction in PGE2 formation pre-incubated for 5 mins before arachidonic acid addition and measured after 20 mins by ELISA
T3 sequence (P05979 whole entry): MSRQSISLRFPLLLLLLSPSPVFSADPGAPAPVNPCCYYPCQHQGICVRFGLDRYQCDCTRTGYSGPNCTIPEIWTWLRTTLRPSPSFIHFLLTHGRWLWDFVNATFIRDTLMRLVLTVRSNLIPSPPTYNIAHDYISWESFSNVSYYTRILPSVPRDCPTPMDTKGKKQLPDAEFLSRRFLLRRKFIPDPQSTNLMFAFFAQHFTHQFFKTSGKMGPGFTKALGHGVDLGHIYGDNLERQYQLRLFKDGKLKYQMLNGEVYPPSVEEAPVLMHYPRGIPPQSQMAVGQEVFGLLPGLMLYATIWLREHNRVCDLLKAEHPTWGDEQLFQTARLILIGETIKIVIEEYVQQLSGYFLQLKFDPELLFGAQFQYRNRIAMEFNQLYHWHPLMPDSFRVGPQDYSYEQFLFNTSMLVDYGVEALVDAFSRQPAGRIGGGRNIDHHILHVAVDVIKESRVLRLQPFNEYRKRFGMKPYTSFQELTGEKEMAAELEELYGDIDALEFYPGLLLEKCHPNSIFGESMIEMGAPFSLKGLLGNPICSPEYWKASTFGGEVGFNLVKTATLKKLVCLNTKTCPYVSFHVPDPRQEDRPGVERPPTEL
In short: (§1)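 COX-1 from ram seminal vesicles (1 unit) or human recombinant COX-2 (0.5 unit) in 100 mM Tris pH 8.0 with 5 μM hematin, 18 mM L-epinephrine and 50 μM Na2EDTA. Compound in DMSO preincubated 5 min at room temperature. Arachidonic acid added, 20 min at 37 °C, stopped with formic acid. PGE2 by ELISA (A405).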

[4] = target: T4, Polyunsaturated fatty acid 5-lipoxygenase (Homo sapiens, UniProt P09917); assay: Inhibition of human recombinant 5-LOX assessed as reduction in leukotriene B4 production pre-incubated for 10 mins before arachidonic acid addition and measured after 10 mins by ELISA
T4 sequence (P09917 whole entry): T2 sequence (whole entry)
In short: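 Human recombinant 5-LOX, 1 unit/reaction, in PBS pH 7.4 containing 1 mM Na2EDTA and 200 μM ATP. Test compound in DMSO incubated 10 min at 4 °C. Reaction started with CaCl2 and arachidonic acid, 10 min at 37 °C, stopped with formic acid. LTB4 measured by ELISA (A405). Screening at 20 μM; ≥3 experiments, duplicate wells.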

[5] = Selectivity index, ratio of IC50 for ram seminal vesicle COX1 to IC50 for human recombinant COX2
[6] = target: T5, Prostaglandin G/H synthase 2 (Homo sapiens) (UniProt P35354); assay: Inhibition of human recombinant COX2 assessed as reduction in PGE2 formation at 20 uM pre-incubated for 5 mins before arachidonic acid addition and measured after 20 mins by ELISA; in short: as §1
T5 sequence (whole entry): T1 sequence (P35354 whole entry)

[7] = target: T2, Polyunsaturated fatty acid 5-lipoxygenase (Homo sapiens); assay: Potency index, ratio of IC50 for zileuton to IC50 for test compound fior inhibition of human recombinant 5-LOX assessed as reduction in leukotriene B4 production pre-incubated for 10 mins before arachidonic acid addition and measured after 10 mins by ELISA
[8] = tested on: THP-1; assay: Inhibition of LPS-induced increase in CCL1 protein expression in LPS-stimulated human THP1 cells at 2 uM by proteomic analysis relative to untreated control; format: functional, cell-based
In short: (§2)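 THP-1 monocytes in RPMI 1640 with 10% FBS and 2 mM L-glutamine, differentiated to macrophages with phorbol myristate acetate, then 24 h serum-free. Pretreatment 1 h with compound in DMSO (2 μM final) or DMSO alone, then LPS (E. coli 0111:B4, 1.0 μg/mL) for 24 h. Filter-aided trypsin digestion, iTRAQ 4-plex labelling, LC-MS/MS. Five biological replicates pooled per group.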

[9] = tested on: THP-1; assay: Inhibition of LPS-induced increase in IL1 protein expression in LPS-stimulated human THP1 cells at 2 uM by proteomic analysis relative to untreated control; format: functional, cell-based; in short: as §2
[10] = tested on: THP-1; assay: Inhibition of LPS-induced increase in CXCL1 protein expression in LPS-stimulated human THP1 cells at 2 uM by proteomic analysis relative to untreated control; format: functional, cell-based; in short: as §2
[11] = tested on: THP-1; assay: Inhibition of LPS-induced decrease in VIP2 protein expression in LPS-stimulated human THP1 cells at 2 uM by proteomic analysis relative to untreated control; format: functional, cell-based; in short: as §2
[12] = tested on: THP-1; assay: Inhibition of LPS-induced increase in TNFalpha protein expression in LPS-stimulated human THP1 cells at 2 uM by proteomic analysis relative to untreated control; format: functional, cell-based; in short: as §2
[13] = tested on: THP-1; assay: Inhibition of LPS-induced increase in CCL5 protein expression in LPS-stimulated human THP1 cells at 2 uM by proteomic analysis relative to untreated control; format: functional, cell-based; in short: as §2
[14] = tested on: THP-1; assay: Increase in COX2 protein expression in human THP1 cells at 2 uM by proteomic analysis relative to untreated control; format: ADME, cell-based; conditions: thp-1, 2 µM; in short: as §2
[15] = tested on: THP-1; assay: Increase in TX1B3 protein expression in human THP1 cells at 2 uM by proteomic analysis relative to untreated control; format: ADME, cell-based; conditions: read-out: FC; in short: as §2
[16] = tested on: THP-1; assay: Increase in RNF207 protein expression in human THP1 cells at 2 uM by proteomic analysis relative to untreated control; format: ADME, cell-based; conditions: read-out: FC; in short: as §2
[17] = tested on: THP-1; assay: Increase in COX2 protein expression in LPS-stimulated human THP1 cells at 2 uM by proteomic analysis relative to untreated control; format: functional; in short: as §2

SMILES	IC50 [1] [µM]	inhibition [2]	IC50 [3] [µM]	IC50 [4] [µM]	Ratio IC50 [5]	inhibition [6]	also measured
COc1cc([C@@H]2CC(=O)c3c(cc(O)c(C/C=C(\C)CCC=C(C)C)c3O)O2)cc(O)c1O	10.6	Active	3.3	0.06	0.31	Active	Ratio IC50 [7]: 10
CC(C)=CCC/C(C)=C/Cc1c(O)cc2c(c1O)C(=O)C[C@@H](c1ccc(O)cc1)O2 [BONANNIONE A]	6		3.7		0.62	Active	
COc1cc([C@@H]2CC(=O)c3c(cc4c(c3O)C=CC(C)(CCC=C(C)C)O4)O2)ccc1O (some centres not stated)	9.5		26.3		2.8	Active	
CC(C)=CCCC1(C)C=Cc2c(cc3c(c2O)C(=O)C[C@@H](c2cc(O)cc(O)c2)O3)O1 (some centres not stated)		Active		0.35			
COc1cc([C@@H]2CC(=O)c3c(cc(O)c(C/C=C(\C)CCC=C(C)C)c3O)O2)cc(OC)c1O		Active		0.38			
COc1cc([C@@H]2CC(=O)c3c(cc(O)c(C/C=C(\C)CCC=C(C)C)c3O)O2)cc(O)c1OC	6.4		4.2		0.66	Active	
COc1cc(C2CC(=O)c3c(cc4c(c3O)C=CC(C)(CCC=C(C)C)O4)O2)cc(OC)c1O (configuration not stated)		Active		0.37			
CC(C)=CCC/C(C)=C/Cc1c(O)cc2occc(=O)c2c1O		Active		2.46			
CC(C)=CCC/C(C)=C/Cc1c(O)cc2c(c1O)C(=O)C[C@@H](c1ccc(O)c(O)c1)O2 [NYMPHAEOL A]	4.2	Active	1.8	0.05		Active	inhibition [8]: Active; inhibition [9]: Active; inhibition [10]: Active; inhibition [11]: Active; inhibition [12]: Active; inhibition [13]: Active; Activity [14]: Non-Toxic; fold induction at 2 µM [15]: 1.88; fold induction at 2 µM [16]: 2.09; fold change (FC) [17]: 1.55
